# Values joined by “and” are separate entries in the source; they are usually repeats but may differ in a detail not shown here. Identical values can stand only once. Active and inactive are the calls of the source. The calls are words filed in the database; no cut-off is given here.
# Columns and labels:
# Rattus norvegicus [1] = species on record: Rattus norvegicus; test: Effect on half-maximal decrease of DOPA formation in rat striatal regions; type: functional
# Rattus norvegicus [2] = species on record: Rattus norvegicus; test: Tested for locomotor activity by measuring accumulated counts/30 min in reserpine-pretreated rats; type: functional
# Method in brief: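 Rats given reserpine 5 mg/kg sc 18 h beforehand, then test drug sc immediately before the session. Motor activity recorded by photocell motility meter as accumulated counts over 30 min, mean ± SEM (n = 3–4). Reserpine controls were used; Student's t test. Injection volume 5 mL/kg at roughly neutral pH.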
# Rattus norvegicus [3] = species on record: Rattus norvegicus; test: Effect on half-maximal decrease of DOPA formation in rat striatal regions; In active (no significant effect […]); type: functional, organism-based
# Rattus norvegicus [4] = species on record: Rattus norvegicus; test: Tested for locomotor activity by measuring accumulated counts/30 min in reserpine-non-pretreated rats; type: functional
# Method in brief: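 Nonpretreated rats were injected with test drug 5 min before a photocell motility session, and counts were accumulated over 30 min. Activity expressed as percent of saline controls, mean ± SEM (n = 3–5), compared by Student's t test. Injections were 5 mL/kg at approximately neutral pH.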
# Rattus norvegicus [5] = species on record: Rattus norvegicus; test: Effect on half-maximal decrease of DOPA formation in rat limbic regions; In active (no significant effect […]); type: functional; settings: Limbic system
# Rattus norvegicus [6] = species on record: Rattus norvegicus; test: Effect on half-maximal decrease of DOPA formation in rat limbic regions; type: functional; settings: Limbic system
# Rattus norvegicus [7] = test: Effect on half-maximal decrease of DOPA formation in rat limbic regions; In active (no significant decrease at […] sc); type: functional, organism-based; settings: Limbic system
Structure (SMILES),ED50 (Rattus norvegicus [1]) [µmol/kg],No. of counts (Rattus norvegicus [2]),ED50 (Rattus norvegicus [3]),No. of counts (Rattus norvegicus [4]),ED50 (Rattus norvegicus [5]),ED50 (Rattus norvegicus [6]) [µmol/kg],ED50 (Rattus norvegicus [7]),ED50 (Rattus norvegicus [5]; ip) [µmol/kg]
CCCN(CCC)[C@H]1Cc2cc(O)ccc2C[C@H]1C,7.5,331 counts/30 min,inactive,119%,inactive,11,,
CCCN(CCC)[C@H]1Cc2cc(O)ccc2C[C@@H]1C,,35 counts/30 min,inactive,89%,inactive,,,
CCCN(CCC)[C@H]1Cc2cc(OC)ccc2CC1C (stereo partly specified),,,inactive,96%,inactive,,,
CCCN(CCC)[C@@H]1CCc2ccc(O)cc2C1,0.01,46 counts/30 min,,,,0.01,,
CCCN[C@H]1Cc2cc(OC)ccc2CC1C (stereo partly specified),,,inactive,128%,inactive,,,
"CCCN(CCC)[C@@H]1CCc2ccc(OC)cc2C1C (single isomer, unassigned; 5) [listing 1 of 2 here]",,4 counts/30 min,,109% and 92%,,,,
"CCCN(CCC)[C@@H]1CCc2ccc(OC)cc2C1C (single isomer, unassigned; 5) [listing 2 of 2 here]",,,inactive,,inactive,,inactive,
"CCCN(CCC)[C@@H]1CCc2ccc(O)cc2C1C (single isomer, unassigned; 6) [listing 1 of 2 here]",,14 counts/30 min and 17 counts/30 min,,126% and 136%,,,,
"CCCN(CCC)[C@@H]1CCc2ccc(O)cc2C1C (single isomer, unassigned; 6) [listing 2 of 2 here]",,,inactive,,inactive,,,
"CCCN(CCC)[C@@H]1CCc2ccc(OC)cc2C1C (single isomer, unassigned; 9) [listing 1 of 2 here]",1.3,,,38% and 28%,,,,0.9
"CCCN(CCC)[C@@H]1CCc2ccc(OC)cc2C1C (single isomer, unassigned; 9) [listing 2 of 2 here]",,,inactive,,inactive,,,
"CCCN(CCC)[C@@H]1CCc2ccc(O)cc2C1C (single isomer, unassigned; 10) [listing 1 of 2 here]",,50 counts/30 min and 20 counts/30 min,,,,,,
"CCCN(CCC)[C@@H]1CCc2ccc(O)cc2C1C (single isomer, unassigned; 10) [listing 2 of 2 here]",,,inactive,,inactive,,,
"CCCN[C@@H]1CCc2ccc(O)cc2C1C (single isomer, unassigned; (+))",1.2,59 counts/30 min,,,,1.4,,
"CCCN[C@@H]1CCc2ccc(O)cc2C1C (single isomer, unassigned; (-)) [listing 1 of 2 here]",,8 counts/30 min,,,,,,
"CCCN[C@@H]1CCc2ccc(O)cc2C1C (single isomer, unassigned; (-)) [listing 2 of 2 here]",,,inactive,,inactive,,,
CN1CCc2cccc3c2[C@H]1Cc1ccc(O)c(O)c1-3 [APOMORPHINE],0.04,366 counts/30 min,,227%,,0.04,,
O=C(CCCN1CCC(O)(c2ccc(Cl)cc2)CC1)c1ccc(F)cc1 [HALOPERIDOL],0.19,,inactive,3%,inactive,0.19,,
